Measured values as given in ChEMBL document CHEMBL1128440 (J Med Chem, 1995).

How the values were obtained:
Rattus norvegicus [1] = species on record: Rattus norvegicus; assay: Tissue biodistribution into estrogen-primed immature female rat liver at 1 hr blocked time interval; type: ADME, organism-based; details: in vivo
Summary of the method: (§1)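 Immature female Sprague-Dawley rats (25 days old, ≈50 g, five per time point) primed with estradiol, 5 μg sc daily for 2 days in 50% ethanol/sunflower seed oil, used 24 h after the last injection. The 18F-labeled ligand was given iv by tail vein in 10% ethanol/saline. Decapitated at 1 or 3 h; blood and organs weighed and gamma-counted. Reported as %ID/g ± SD, n = 5.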

Rattus norvegicus [2] = species on record: Rattus norvegicus; assay: Tissue biodistribution into estrogen-primed immature female rat fat at 1 hr low time interval; type: ADME, organism-based, Adipose tissue; details: in vivo; summary of the method: as §1
Rattus norvegicus [3] = species on record: Rattus norvegicus; assay: Tissue biodistribution into estrogen-primed immature female rat blood at 1 hr time interval; type: ADME, organism-based; details: in vivo; summary of the method: as §1
Rattus norvegicus [4] = species on record: Rattus norvegicus; assay: Tissue biodistribution into estrogen-primed immature female rat liver at 1 hr time interval; type: ADME, organism-based; details: in vivo; summary of the method: as §1
[5] = molecular target: T1, Progesterone receptor (Homo sapiens) (UniProt P06401); assay: Binding selectivity index as the ratio of RBA value to that of NSB value.
T1 sequence (whole entry): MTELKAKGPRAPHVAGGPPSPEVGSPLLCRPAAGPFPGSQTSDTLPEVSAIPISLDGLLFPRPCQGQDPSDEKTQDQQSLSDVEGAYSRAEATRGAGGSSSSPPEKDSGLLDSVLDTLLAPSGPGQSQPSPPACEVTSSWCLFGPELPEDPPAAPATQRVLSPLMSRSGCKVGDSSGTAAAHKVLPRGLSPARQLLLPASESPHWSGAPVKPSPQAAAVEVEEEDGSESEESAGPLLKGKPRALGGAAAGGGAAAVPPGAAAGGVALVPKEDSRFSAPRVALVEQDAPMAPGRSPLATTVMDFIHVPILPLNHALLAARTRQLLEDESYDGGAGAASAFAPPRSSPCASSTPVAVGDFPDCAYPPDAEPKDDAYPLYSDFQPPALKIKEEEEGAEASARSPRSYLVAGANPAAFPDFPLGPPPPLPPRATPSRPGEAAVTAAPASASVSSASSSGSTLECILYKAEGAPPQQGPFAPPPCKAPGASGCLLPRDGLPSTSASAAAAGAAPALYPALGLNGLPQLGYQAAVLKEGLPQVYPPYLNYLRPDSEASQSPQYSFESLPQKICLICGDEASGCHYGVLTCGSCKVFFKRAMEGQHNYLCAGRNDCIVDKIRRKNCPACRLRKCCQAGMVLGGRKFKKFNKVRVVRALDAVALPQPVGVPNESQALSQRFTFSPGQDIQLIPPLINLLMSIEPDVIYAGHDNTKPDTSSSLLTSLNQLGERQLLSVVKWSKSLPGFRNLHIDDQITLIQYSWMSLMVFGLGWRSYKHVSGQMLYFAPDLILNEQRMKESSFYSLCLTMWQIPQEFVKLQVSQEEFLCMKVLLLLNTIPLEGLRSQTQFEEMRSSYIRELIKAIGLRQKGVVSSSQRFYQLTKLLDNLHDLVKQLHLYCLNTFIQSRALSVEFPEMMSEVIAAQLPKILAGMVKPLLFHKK
Summary of the method: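 BSI calculated as the ratio of RBA to NSB.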

Rattus norvegicus [6] = species on record: Rattus norvegicus; assay: Tissue biodistribution into estrogen-primed immature female rat uterus/muscle at 1 hr low time interval; type: ADME, organism-based; details: in vivo; summary of the method: as §1
Rattus norvegicus [7] = species on record: Rattus norvegicus; assay: Tissue biodistribution into estrogen-primed immature female rat blood at 1 hr low time interval; type: ADME, organism-based; details: in vivo; summary of the method: as §1
Rattus norvegicus [8] = species on record: Rattus norvegicus; assay: Tissue biodistribution into estrogen-primed immature female rat ovaries at 3 hr time interval; type: ADME, organism-based, Female gonad; details: in vivo; summary of the method: as §1
[9] = molecular target: T1, Progesterone receptor (Homo sapiens); assay: Nonspecific binding affinity against progesterone receptor was estimated relative to compound R5020
Rattus norvegicus [10] = species on record: Rattus norvegicus; assay: Tissue biodistribution into estrogen-primed immature female rat brain at 1 hr blocked time interval; type: ADME, organism-based; details: in vivo; summary of the method: as §1
Rattus norvegicus [11] = species on record: Rattus norvegicus; assay: Tissue biodistribution into estrogen-primed immature female rat bone at 1 hr blocked time interval; type: ADME, organism-based, Bone element; details: in vivo; summary of the method: as §1
Rattus norvegicus [12] = species on record: Rattus norvegicus; assay: Tissue biodistribution into estrogen-primed immature female rat blood at 3 hr time interval; type: ADME, organism-based; details: in vivo; summary of the method: as §1
Rattus norvegicus [13] = species on record: Rattus norvegicus; assay: Tissue biodistribution into estrogen-primed immature female rat bone at 1 hr low time interval; type: ADME, organism-based, Bone element; details: in vivo; summary of the method: as §1
Rattus norvegicus [14] = species on record: Rattus norvegicus; assay: Tissue biodistribution into estrogen-primed immature female rat liver at 3 hr time interval; type: ADME, organism-based; details: in vivo; summary of the method: as §1
Rattus norvegicus [15] = species on record: Rattus norvegicus; assay: Tissue biodistribution into estrogen-primed immature female rat brain at 3 hr time interval; type: ADME, organism-based; details: in vivo; summary of the method: as §1
Rattus norvegicus [16] = species on record: Rattus norvegicus; assay: Tissue biodistribution into estrogen-primed immature female rat uterus/blood at 1 hr low time interval; type: ADME, organism-based; details: in vivo; summary of the method: as §1
Rattus norvegicus [17] = species on record: Rattus norvegicus; assay: Tissue biodistribution into estrogen-primed immature female rat kidney at 3 hr time interval; type: ADME, organism-based; details: in vivo; summary of the method: as §1
Rattus norvegicus [18] = species on record: Rattus norvegicus; assay: Tissue biodistribution into estrogen-primed immature female rat blood at 1 hr blocked time interval; type: ADME, organism-based; details: in vivo; summary of the method: as §1
Rattus norvegicus [19] = species on record: Rattus norvegicus; assay: Tissue biodistribution into estrogen-primed immature female rat kidney at 1 hr time interval; type: ADME, organism-based; details: in vivo; summary of the method: as §1
Rattus norvegicus [20] = species on record: Rattus norvegicus; assay: Tissue biodistribution into estrogen-primed immature female rat muscle at 1 hr blocked time interval; type: ADME, organism-based; details: in vivo; summary of the method: as §1
Rattus norvegicus [21] = species on record: Rattus norvegicus; assay: Tissue biodistribution into estrogen-primed immature female rat kidney at 1 hr blocked time interval; type: ADME, organism-based; details: in vivo; summary of the method: as §1
Rattus norvegicus [22] = species on record: Rattus norvegicus; assay: Tissue biodistribution into estrogen-primed immature female rat uterus/blood at 1 hr blocked time interval; type: ADME, organism-based; details: in vivo; summary of the method: as §1
Rattus norvegicus [23] = species on record: Rattus norvegicus; assay: Tissue biodistribution into estrogen-primed immature female rat liver at 1 hr low time interval; type: ADME, organism-based; details: in vivo; summary of the method: as §1
[24] = molecular target: T1, Progesterone receptor (Homo sapiens); assay: Relative binding affinity against progesterone receptor at 0 degree Celsius determined in a competitive radiometric binding assay (R5020=100%).
Summary of the method: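 Competitive radiometric binding at 0 °C against tritium-labeled R5020 as the standard (RBA = 100). Values are the average of two experiments.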

Rattus norvegicus [25] = species on record: Rattus norvegicus; assay: Tissue biodistribution into estrogen-primed immature female rat fat at 1 hr time interval; type: ADME, organism-based, Adipose tissue; details: in vivo; summary of the method: as §1
Rattus norvegicus [26] = species on record: Rattus norvegicus; assay: Tissue biodistribution into estrogen-primed immature female rat ovaries at 1 hr low time interval; type: ADME, organism-based, Female gonad; details: in vivo; summary of the method: as §1

Injected dose/g (Rattus norvegicus [1]): 1.52%
Injected dose/g (Rattus norvegicus [2]): 1.86%
Injected dose/g (Rattus norvegicus [3]): 0.32%
Injected dose/g (Rattus norvegicus [4]): 1.26%
BSI [5]: 159
Injected dose/g (Rattus norvegicus [6]): 12.09%
Injected dose/g (Rattus norvegicus [7]): 0.35%
Injected dose/g (Rattus norvegicus [8]): 2.66%
NSB [9]: 1.09
Injected dose/g (Rattus norvegicus [10]): 0.49%
Injected dose/g (Rattus norvegicus [11]): 1.29%
Injected dose/g (Rattus norvegicus [12]): 0.14%
Injected dose/g (Rattus norvegicus [13]): 0.84%
Injected dose/g (Rattus norvegicus [14]): 1.61%
Injected dose/g (Rattus norvegicus [15]): 0.19%
Injected dose/g (Rattus norvegicus [16]): 10%
Injected dose/g (Rattus norvegicus [17]): 0.76%
Injected dose/g (Rattus norvegicus [18]): 0.6%
Injected dose/g (Rattus norvegicus [19]): 1.59%
Injected dose/g (Rattus norvegicus [20]): 0.54%
Injected dose/g (Rattus norvegicus [21]): 1.84%
uterus/blood ratio (Rattus norvegicus [22]): 2.47
Injected dose/g (Rattus norvegicus [23]): 0.68%
RBA [24]: 173
Injected dose/g (Rattus norvegicus [25]): 2.86%
Injected dose/g (Rattus norvegicus [26]): 1.58%
SMILES: CC1(c2ccco2)O[C@@H]2CC3C4CCC5=CC(=O)CC[C@@H]5C4CC[C@]3(C)[C@]2(C(=O)CF)O1 (stereo partly specified)
